ChEMBL document CHEMBL3352414, “Structure based inhibitor design targeting glycogen phosphorylase B. Virtual screening, synthesis, biochemical and biological assessment of novel N-acyl-β-d-glucopyranosylamines” (Bioorg Med Chem, 2014)

What was measured:
[1] = molecular target: T1, Glycogen phosphorylase, liver form (Homo sapiens, UniProt P06737); assay: Inhibition of glycogen phosphorylase a (unknown origin)
T1 sequence (P06737 whole entry): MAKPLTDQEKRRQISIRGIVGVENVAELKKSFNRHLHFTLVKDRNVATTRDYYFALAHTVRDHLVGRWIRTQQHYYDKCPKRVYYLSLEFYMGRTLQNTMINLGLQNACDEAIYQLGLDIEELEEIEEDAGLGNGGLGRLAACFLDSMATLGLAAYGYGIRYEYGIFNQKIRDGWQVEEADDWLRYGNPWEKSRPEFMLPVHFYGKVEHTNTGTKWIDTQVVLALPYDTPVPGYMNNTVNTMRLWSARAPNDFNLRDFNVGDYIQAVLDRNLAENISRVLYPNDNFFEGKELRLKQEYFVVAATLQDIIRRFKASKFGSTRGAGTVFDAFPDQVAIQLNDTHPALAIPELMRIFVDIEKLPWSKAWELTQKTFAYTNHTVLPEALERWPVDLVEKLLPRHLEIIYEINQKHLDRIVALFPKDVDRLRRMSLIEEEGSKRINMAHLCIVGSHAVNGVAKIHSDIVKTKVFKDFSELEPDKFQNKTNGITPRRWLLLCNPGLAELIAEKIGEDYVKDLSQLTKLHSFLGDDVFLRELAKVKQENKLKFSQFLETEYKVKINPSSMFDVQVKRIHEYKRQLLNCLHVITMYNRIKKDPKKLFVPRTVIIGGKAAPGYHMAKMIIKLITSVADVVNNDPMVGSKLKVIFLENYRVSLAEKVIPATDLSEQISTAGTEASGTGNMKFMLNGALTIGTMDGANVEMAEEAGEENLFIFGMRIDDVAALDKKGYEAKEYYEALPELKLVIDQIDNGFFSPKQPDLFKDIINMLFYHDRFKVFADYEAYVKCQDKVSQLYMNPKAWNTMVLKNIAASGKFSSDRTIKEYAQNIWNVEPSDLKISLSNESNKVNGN

[2] = molecular target: T2, Glycogen phosphorylase, muscle form (Homo sapiens, UniProt P11217); assay: Inhibition of glycogen phosphorylase b (unknown origin)
T2 sequence (P11217 whole entry): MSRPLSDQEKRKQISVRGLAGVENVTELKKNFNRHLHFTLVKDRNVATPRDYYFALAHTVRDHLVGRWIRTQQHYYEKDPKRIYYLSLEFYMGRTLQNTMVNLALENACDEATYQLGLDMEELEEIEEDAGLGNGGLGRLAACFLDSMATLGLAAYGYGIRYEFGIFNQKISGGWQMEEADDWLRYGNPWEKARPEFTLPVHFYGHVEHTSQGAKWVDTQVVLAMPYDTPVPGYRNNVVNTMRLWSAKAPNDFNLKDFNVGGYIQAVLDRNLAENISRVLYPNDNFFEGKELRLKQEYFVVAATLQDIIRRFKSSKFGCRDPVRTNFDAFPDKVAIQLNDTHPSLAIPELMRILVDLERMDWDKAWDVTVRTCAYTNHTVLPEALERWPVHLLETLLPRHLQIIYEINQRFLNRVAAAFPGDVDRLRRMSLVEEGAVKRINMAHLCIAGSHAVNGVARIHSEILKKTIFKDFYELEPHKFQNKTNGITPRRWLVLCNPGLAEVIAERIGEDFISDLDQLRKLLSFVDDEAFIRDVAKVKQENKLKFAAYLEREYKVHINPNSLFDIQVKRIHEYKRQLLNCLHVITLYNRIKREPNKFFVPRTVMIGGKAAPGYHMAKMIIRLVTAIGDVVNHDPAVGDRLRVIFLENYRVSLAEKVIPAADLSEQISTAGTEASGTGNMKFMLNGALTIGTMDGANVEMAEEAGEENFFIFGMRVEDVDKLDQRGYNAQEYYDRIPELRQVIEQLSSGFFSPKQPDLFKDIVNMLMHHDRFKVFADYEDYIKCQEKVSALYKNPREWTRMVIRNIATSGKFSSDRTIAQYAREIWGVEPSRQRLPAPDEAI
Outline: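 Rabbit muscle GPb (5 μg/ml) was assayed at 30 °C in the glycogen-synthesis direction by measuring released inorganic phosphate. Buffer was 30 mM imidazole/HCl pH 6.8 with 60 mM KCl, 0.6 mM EDTA and 0.6 mM DTT. Glycogen 0.2% w/v and AMP 1 mM were held constant, with Glc-1-P at 2-20 mM and varied inhibitor. Enzyme and glycogen were preincubated 15 min, then Glc-1-P was added. Ki was obtained by non-linear regression of initial velocities.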

[3] = molecular target: T3, Glycogen phosphorylase, liver form (Rattus norvegicus) (UniProt P09811); assay: Inhibition of glycogen phosphorylase a in Wistar rat hepatocytes assessed as effect on conversion of GPa to GPb forms by measuring GPa level at 9 mM after 30 mins relative to 5 mM glucose; assay type: cell-based; design: scale not given: the % may be the effect or the level left; conditions: Hepatocyte
T3 sequence (whole entry): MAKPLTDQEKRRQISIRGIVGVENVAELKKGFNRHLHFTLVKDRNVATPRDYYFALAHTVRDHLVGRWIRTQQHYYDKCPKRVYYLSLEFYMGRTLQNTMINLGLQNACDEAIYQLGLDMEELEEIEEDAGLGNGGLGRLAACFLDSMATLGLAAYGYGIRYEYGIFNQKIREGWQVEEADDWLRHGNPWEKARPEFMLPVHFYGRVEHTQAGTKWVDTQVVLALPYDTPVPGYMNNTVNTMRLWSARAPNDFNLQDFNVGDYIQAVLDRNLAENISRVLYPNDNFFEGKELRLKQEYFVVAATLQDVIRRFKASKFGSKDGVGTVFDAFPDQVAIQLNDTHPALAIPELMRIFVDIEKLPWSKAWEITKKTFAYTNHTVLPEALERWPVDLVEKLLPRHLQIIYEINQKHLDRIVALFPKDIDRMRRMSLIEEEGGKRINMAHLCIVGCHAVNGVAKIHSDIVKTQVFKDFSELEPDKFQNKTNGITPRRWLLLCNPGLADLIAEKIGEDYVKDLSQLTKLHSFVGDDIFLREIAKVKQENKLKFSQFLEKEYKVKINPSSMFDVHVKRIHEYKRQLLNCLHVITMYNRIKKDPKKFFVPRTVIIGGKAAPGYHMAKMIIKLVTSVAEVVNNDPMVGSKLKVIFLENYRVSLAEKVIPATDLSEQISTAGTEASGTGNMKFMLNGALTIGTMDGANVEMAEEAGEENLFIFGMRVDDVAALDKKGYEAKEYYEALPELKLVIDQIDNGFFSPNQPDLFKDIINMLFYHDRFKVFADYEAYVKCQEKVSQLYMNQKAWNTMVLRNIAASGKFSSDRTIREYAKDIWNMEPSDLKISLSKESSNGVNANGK
Outline: (§1)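 Hepatocytes from male Wistar rats (200-300 g), isolated by collagenase perfusion, seeded at 6 x 10⁴ cells/cm² in MEM with 5% calf serum. After attachment they were cultured 24 h in serum-free MEM with 5 mM glucose, 10 nM dexamethasone and 1 nM insulin. Agents were added 1 h after the medium change and incubated 30 min. Cells were snap frozen, and GPa activity was read by coupling to glucose 6-phosphate dehydrogenase. Values are % of the 5 mM glucose control (with or without 9 mM 5-thioglucose); means ± SEM, n=5 preparations; paired t-test.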

[4] = molecular target: T4, Glycogen phosphorylase, muscle form (Oryctolagus cuniculus, UniProt P00489); assay: Inhibition of rabbit skeletal muscle glycogen phosphorylase b assessed as inorganic phosphate release; conditions: read-out: Ki
T4 sequence (P00489 whole entry): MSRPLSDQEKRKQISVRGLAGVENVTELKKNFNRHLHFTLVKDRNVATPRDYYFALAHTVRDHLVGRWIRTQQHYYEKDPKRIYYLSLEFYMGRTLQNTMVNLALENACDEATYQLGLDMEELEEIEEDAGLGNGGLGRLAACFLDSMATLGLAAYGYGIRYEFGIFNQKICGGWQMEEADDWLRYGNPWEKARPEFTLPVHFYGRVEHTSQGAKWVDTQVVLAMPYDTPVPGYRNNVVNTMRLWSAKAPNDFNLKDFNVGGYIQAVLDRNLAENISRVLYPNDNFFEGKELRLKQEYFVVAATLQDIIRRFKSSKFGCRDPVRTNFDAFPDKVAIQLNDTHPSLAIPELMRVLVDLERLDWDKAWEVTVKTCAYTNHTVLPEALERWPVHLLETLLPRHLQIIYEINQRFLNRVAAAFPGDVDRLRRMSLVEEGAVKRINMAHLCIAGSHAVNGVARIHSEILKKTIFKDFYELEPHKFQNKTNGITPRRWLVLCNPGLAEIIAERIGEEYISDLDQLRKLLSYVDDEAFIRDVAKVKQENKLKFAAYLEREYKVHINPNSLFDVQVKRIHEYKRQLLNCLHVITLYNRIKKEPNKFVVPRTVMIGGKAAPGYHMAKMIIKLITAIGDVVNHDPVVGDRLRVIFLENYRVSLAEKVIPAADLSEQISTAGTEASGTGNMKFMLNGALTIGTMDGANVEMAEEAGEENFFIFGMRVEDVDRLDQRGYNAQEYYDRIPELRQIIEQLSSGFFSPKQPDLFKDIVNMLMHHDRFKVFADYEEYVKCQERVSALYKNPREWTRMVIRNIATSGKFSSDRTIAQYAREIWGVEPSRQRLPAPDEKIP

[5] = molecular target: T3, Glycogen phosphorylase, liver form (Rattus norvegicus); assay: Inhibition of glycogen phosphorylase a in Wistar rat hepatocytes assessed as effect on conversion of GPa to GPb forms by measuring GPa level at 2 uM after 30 mins relative to 5 mM glucose; assay type: cell-based; design: scale not given: the % may be the effect or the level left; conditions: Hepatocyte; outline: as §1
[6] = Permeability in human Caco2 cells; assay type: ADME, cell-based; conditions: Caco-2, read-out: permeability
[7] = molecular target: T3, Glycogen phosphorylase, liver form (Rattus norvegicus); assay: Inhibition of glycogen phosphorylase a in Wistar rat hepatocytes assessed as effect on conversion of GPa to GPb forms by measuring GPa level at 20 uM after 30 mins relative to 5 mM glucose; assay type: cell-based; design: scale not given: the % may be the effect or the level left; conditions: Hepatocyte; outline: as §1
[8] = Octanol water partition coefficient, logP of the compound; assay type: physicochemical
[9] = molecular target: T3, Glycogen phosphorylase, liver form (Rattus norvegicus); assay: Inhibition of glycogen phosphorylase a in Wistar rat hepatocytes assessed as effect on conversion of GPa to GPb forms by measuring GPa level at 25 mM after 30 mins in presence of 9 mM 5-thioglucose relative to 5 mM glucose; assay type: cell-based; design: scale not given: the % may be the effect or the level left; conditions: Hepatocyte; outline: as §1
[10] = molecular target: T3, Glycogen phosphorylase, liver form (Rattus norvegicus); assay: Inhibition of glycogen phosphorylase a in Wistar rat hepatocytes assessed as effect on conversion of GPa to GPb forms by measuring GPa level at 25 mM after 30 mins relative to 5 mM glucose; assay type: cell-based; design: scale not given: the % may be the effect or the level left; conditions: Hepatocyte; outline: as §1

Row | Compound | Ki [4] [µM] | Activity [5] [%] | Papp [6] [×10⁻⁶ cm/s] | Activity [7] [%] | logP [8] | other results
1 | O=C(NCCOCCOCCNC(=O)c1cc2cc(Cl)ccc2[nH]1)c1cc2cc(Cl)ccc2[nH]1 | – | – | – | – | – | IC50 [1]: 0.006 µM
2 | OC[C@H]1O[C@H](O)[C@H](O)[C@@H](O)[C@@H]1O | – | – | – | – | – | Ki [1]: 4900 µM
3 | OC[C@H]1O[C@H](O[C@H]2[C@H](O)[C@@H](O)[C@@H](O[C@H]3[C@H](O)[C@@H](O)[C@@H](O[C@H]4[C@H](O)[C@@H](O)[C@@H](O[C@H]5[C@H](O)[C@@H](O)[C@@H](O[C@H]6[C@H](O)[C@@H](O)[C@@H](O[C@H]7[C@H](O)[C@@H](O)C(O)O[C@@H]7CO)O[C@@H]6CO)O[C@@H]5CO)O[C@@H]4CO)O[C@@H]3CO)O[C@@H]2CO)[C@H](O)[C@@H](O)[C@@H]1O (stereo partly drawn) | – | – | – | – | – | Ki [2]: 1000 µM
4 | O=C[C@H](O)[C@@H](O)[C@H](O)[C@H](S)CO | – | – | – | – | – | Activity [3]: 106%
5 | O=C(CCCc1ccc2c(c1)CCCC2)N[C@@H]1O[C@H](CO)[C@@H](O)[C@H](O)[C@H]1O | 48.7 | 93 | 9.51 | 100 | 0.208 | –
6 | O=C(O)C1=C(C(=O)O)NC=CC1 | – | – | – | – | – | Ki [2]: 0.0016 µM
7 | O=C(COc1ccc(-c2ccccc2)cc1)N[C@@H]1O[C@H](CO)[C@@H](O)[C@H](O)[C@H]1O | 8.25 | 84.5 | 5.09 | 80.3 | -0.082 | –
8 | O=C(/C=C/c1ccc(-c2ccccc2)cc1)N[C@@H]1O[C@H](CO)[C@@H](O)[C@H](O)[C@H]1O | 5.14 | 89.4 | 8.02 | 83.3 | 0.851 | –
9 | OC[C@H]1OC(O)[C@H](O)[C@@H](O)[C@@H]1O (stereo partly drawn) | – | – | – | – | – | Activity [9]: 78.7%; Activity [10]: 64.1%
10 | CC(C)c1ccc(/C=C/C(=O)N[C@@H]2O[C@H](CO)[C@@H](O)[C@H](O)[C@H]2O)cc1 | 4.98 | 105 | 9.85 | 106 | 0.296 | –
11 | O=c1c(O)c(-c2ccc(O)c(O)c2)oc2cc(O)cc(O)c12 [QUERCETIN] | – | – | – | – | – | IC50 [1]: 4.8 µM
